# A selection: hits, their analogues and other compounds. The true share with any hit is near 2.6%.
# UCH37 DUB inh – human UCH37 deubiquitinating enzyme inhibition. 0.33% of 330,000 active. Q9Y5K5. purified proteasome/UCH37, Ub-AMC cleavage fluorescence. inhibition, % (test concentration not listed). AID 588478;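 active = mean inhibition over replicate wells above about 20%, limit read from the data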;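 also: 0% = compound-free wells with enzyme and 100% = wells lacking proteasome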
#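 assay system = human UCH37 enzyme supplied as purified proteasome complex | amount = proteasome at 0.15 nM in the dispensed enzyme solution | schedule = 30 min compound-proteasome preincubation then 25 min substrate reaction, room temperature | measured by = fluorescence, ex 355 nm, em 460 nm | benchmarks = no-proteasome wells (full inhibition) and compound-free wells (no inhibition)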
# SENP1 FRET inh – SENP1 (human) catalytic domain inhibition; Q9P0U3; 0.21% of 360,000 active; inhibition, % at 10 µM; recombinant SENP1 catalytic domain, CyPet-SUMO1-YPet FRET cleavage;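 active = inhibition at least 30% at 10 µM, raw YFP signal under a set limit, fluorescence ratio 0.5 to 1.5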;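 also: 0% = enzyme with DMSO and 100% = no enzyme wells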
#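 Test system: human SENP1 catalytic domain; medium: Tris pH 8 buffer plus EDTA, NaCl, BME, BSA, NP40, catalase; incubation: 50 min reaction at room temperature; technique: FRET, CFP and YFP emission; controls: no-enzyme low control and enzyme-plus-DMSO high control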
# SENP7 inh – inhibitors of human SENP7 protease. Q9BQF6. recombinant SENP7, Z-RLRGG-aminoluciferin luminescence, 40 min. 1.5% of 330,000 active. inhibition, % at 5 µM. AID 434973;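 active = inhibition above about 50% at the single test dose, limit read from the data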;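 also: plate controls were DMSO with enzyme for no effect and no enzyme buffer wells for full effect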
# Target sequence (Q9BQF6 706-1050 limits assumed): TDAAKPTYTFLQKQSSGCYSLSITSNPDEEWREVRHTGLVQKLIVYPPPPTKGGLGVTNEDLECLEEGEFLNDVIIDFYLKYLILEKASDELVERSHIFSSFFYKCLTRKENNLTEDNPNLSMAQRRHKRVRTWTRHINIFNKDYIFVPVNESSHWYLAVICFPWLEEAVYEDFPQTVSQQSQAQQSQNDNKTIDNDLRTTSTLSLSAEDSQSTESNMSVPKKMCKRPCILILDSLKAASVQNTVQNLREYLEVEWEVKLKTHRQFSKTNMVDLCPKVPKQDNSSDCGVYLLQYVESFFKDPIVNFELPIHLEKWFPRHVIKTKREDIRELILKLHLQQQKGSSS
# SENP6 inh – inhibitors of human SENP6 protease; inhibition, % at 10 µM; 1.8% of 330,000 active; Recombinant SENP6 catalytic domain, aminoluciferin luminescence; Q9GZR1;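 active = inhibition above about 50% at the single tested dose, limit read from the data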;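 also: plate controls were DMSO wells with enzyme for no effect and DMSO wells lacking enzyme for full effect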
# SENP8 block-1 – blocks the human protease SENP8; purified SENP8, Z-RLRGG-aminoluciferin cleavage, luminescence; inhibition, % at 10 µM; 1.2% of 330,000 active; AID 2540; in the data active = inhibition above about 50%
# Target sequence (Q96LD8 whole entry, looked up): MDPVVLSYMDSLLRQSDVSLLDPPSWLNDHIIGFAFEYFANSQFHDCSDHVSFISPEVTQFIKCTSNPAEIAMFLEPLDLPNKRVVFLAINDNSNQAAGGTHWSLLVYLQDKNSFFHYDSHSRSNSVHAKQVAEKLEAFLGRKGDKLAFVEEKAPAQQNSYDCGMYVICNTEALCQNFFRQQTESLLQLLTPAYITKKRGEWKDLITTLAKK
# SENP8 block-2 – inhibitors of human SENP8 protease. Q96LD8. recombinant SENP8, Nedd8 substrate fluorescence. inhibition, % at 20 µM. 0.64% of 360,000 active; in the data active = inhibition mostly above about 40%, no sharp cut-off; inactive = mostly below about 27%
# SENP8 confirm – human SENP8 inhibition, confirmed; AID 488912; inhibition, % at 12.5 µM; shares compounds with SENP7 inh; 40% of 6,200 active; Recombinant SENP8, Z-RLRGG-aminoluciferin luminescence, 60 min;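 active = mean inhibition across replicates above about 50%, limit read from the data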
# SENP6 conf – human SENP6 inhibition, confirmed; shares compounds with SENP7 inh; recombinant SENP6, Z-RLRGG-aminoluciferin luminescence; inhibition, % at 12.5 µM; 58% of 6,200 active; AID 488915
# SENP7 confirm – human SENP7 inhibition, confirmed; shares compounds with SENP7 inh; recombinant SENP7, Z-RLRGG-aminoluciferin luminescence, 40 min; inhibition, % at 12.5 µM; 69% of 6,200 active
# Casp3 select – inhibits human caspase-3 in SENP selectivity test | 60% of 6,200 active | purified caspase-3, Z-DEVD-aminoluciferin luminescence, 60 min | inhibition, % at 12.5 µM | shares compounds with SENP7 inh;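 active = mean inhibition above about 50%, limit read from the data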;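 also: plate controls were enzyme with DMSO for no effect and wells without caspase-3 for full effect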
# Luc interf – luminescence interference (SENP counter-screen); shares compounds with SENP7 inh; 39% of 6,200 active; Pre-incubated SENP8/Z-RLRGG-aminoluciferin, luciferase luminescence interference; inhibition, % at 12.5 µM; AID 488919;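 active = mean inhibition above about 50% when retested at one dose, limit read from the data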;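 also: plate controls were DMSO wells with completed reaction for no effect and substrate without enzyme for full effect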
# Active calls of the source: *; x = no result shown.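 The calls were made as follows, unless noted: active = mean inhibition above about 50% in the one-dose retest (limit read from the data); inactive = the rest.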
SMILES,UCH37 DUB inh,SENP1 FRET inh,SENP7 inh,SENP6 inh,SENP8 block-1,SENP8 block-2,SENP8 confirm,SENP6 conf,SENP7 confirm,Casp3 select,Luc interf
N/C(=N\OC(=O)c1ccccc1F)c1cccc([N+](=O)[O-])c1,x,0,64*,13,34,19,24,44,78*,51*,43
Cn1cccc1/C=C1\SC(=Nc2ccccc2)NC1=O,2,-85,65*,80*,72*,18,44,61*,64*,63*,27
O=C(NN=Cc1ccccc1C(=O)O)c1cccc(S(=O)(=O)Nc2cc(Cl)ccc2Cl)c1,0,x,x,x,x,x,x,x,x,x,x
S=C(Nc1ccc2nsnc2c1)N1CCCCCC1,11,-28,53*,93*,89*,-149,20,30,17,46,58*
COc1ccc(OCCNc2cc(N3CCCCC3)ccc2[N+](=O)[O-])cc1,9,1,6,-12,3,36,x,x,x,x,x
c1ccc(Cn2nc(-c3ccccc3)nc2-c2ccccc2)cc1,5,0,41,62*,47,11,45,38,74*,29,17
CCc1ccc(-n2nc3cc(C)c(N)cc3n2)cc1,-377,-46,-16,69*,49,-434,73*,76*,97*,69*,30
O=C(N/N=C/c1ccc([N+](=O)[O-])o1)c1ccc(O)cc1,x,-6,x,x,x,27,x,x,x,x,x
Cc1ccc(C(=O)Nc2sc(C(=O)N(C)C)c(C)c2C#N)cc1,8,-22,6,-20,-8,-18,x,x,x,x,x
O=C(O)c1ccc(NN=Cc2c[nH]c3ccccc23)cc1,-14,x,x,x,x,x,x,x,x,x,x
COc1cc(C=NNC(=S)NCCN2CCOCC2)cc(OC)c1OC,9,x,x,x,x,x,x,x,x,x,x
COc1cc2c(C#N)c(N3CCN(C)CC3)nc(N)c2c(N)n1,-349,-54,55*,59*,1,-275,-16,-4,-6,-3,-13
COc1cc(C=NNC(=O)c2cc(C)oc2C)cc(OC)c1OC,1,x,x,x,x,x,x,x,x,x,x
CCN(C(=O)COC(=O)c1cccnc1Nc1cccc(C(F)(F)F)c1)C1CCS(=O)(=O)C1 (centres undefined),0,1,72*,63*,50,-42,66*,64*,86*,50,64*
Cc1[nH]n(-c2ccc([N+](=O)[O-])cc2)c(=O)c1C=NCCN1CCN(C(=O)C(C)C)CC1,14,1,78*,85*,62*,25,23,28,39,48,43
O=C(/C=C\Nc1ccc2c(c1)OCO2)c1ccc2c(c1)OCO2,-14,-24,86*,-7,30,-51,10,15,-2,10,-1
CCOc1ccc(-c2ncncc2-c2ccccc2OC)c(O)c1,7,-1,10,22,3,3,x,x,x,x,x
CCCc1cc(=O)c2ccc(OCC(C)=NO)cc2o1,2,x,x,x,x,x,x,x,x,x,x
COc1ccc2cc(-c3cccnc3)ncc2c1,1,-5,58*,53*,40,-154,38,38,81*,73*,62*
O=C(Nc1ccc(N2CCCCC2)cc1)c1ccc(F)cc1F,-3,4,80*,88*,77*,7,33,77*,88*,84*,14
COc1ccccc1N1CCN(N=Cc2ccc(C(=O)O)cc2)CC1,2,x,x,x,x,x,x,x,x,x,x
O=C(Nc1ccc(C(F)(F)F)cc1)c1ccccc1,2,2,63*,40,20,17,-4,16,42,32,4
COc1ccc(CCNC(=O)CCNS(=O)(=O)c2cccc3nsnc23)cc1OC,1,1,13,-7,6,5,x,x,x,x,x
CCN(CC)c1ccc(Nc2nc(-c3cccnc3)cs2)cc1,1,4,11,62*,57*,16,56*,52*,88*,47,22
CC(=O)N(C)c1ccc(N=Nc2c(C)[nH]n(C(N)=S)c2=O)cc1,16,1,85*,78*,78*,18,86*,87*,98*,96*,90*
SMILES,UCH37 DUB inh,SENP1 FRET inh,SENP7 inh,SENP6 inh,SENP8 block-1,SENP8 block-2,SENP8 confirm,SENP6 conf,SENP7 confirm,Casp3 select,Luc interf
O=C(Nc1ccc(Cl)cn1)c1ccccc1F,3,2,80*,82*,64*,-3,2,71*,93*,85*,42
Cn1c(SCc2ccccc2Cl)nc2ccccc21,1,2,67*,86*,75*,39,-22,77*,95*,67*,66*
CC(=O)Nc1nc(=O)c2ccccc2s1,1,-1,2,-5,-5,16,x,x,x,x,x
Cc1ccc(-c2cc(-c3cccc(F)c3)n[nH]2)c(O)c1,-3,3,44,78*,41,26,75*,72*,87*,13,19
COc1ccc(C(C)=NNC(=O)CNC(=O)/C=C\c2ccco2)cc1,5,x,x,x,x,x,x,x,x,x,x
O=[N+]([O-])c1ccc(N/N=C/c2cccc(O)c2O)c(S(=O)(=O)N2CCOCC2)c1,x,-55,13,-1,8,7,x,x,x,x,x
CCCCNC(=O)C(=O)NN=Cc1ccc(OCc2ccccc2)cc1,-1,x,x,x,x,x,x,x,x,x,x
Cc1ccc(-c2cnc3c(Cl)c(C)nn3c2)cc1,-11,2,94*,65*,68*,4,69*,70*,75*,80*,45
CC(/C=C/c1ccccc1F)=NNC(=O)c1cccc(F)c1,5,x,x,x,x,x,x,x,x,x,x
COc1ccc(/C(N)=N/OC(=O)c2ccc3c(c2)OCO3)cc1,0,1,68*,50,28,16,9,25,31,30,4
Cc1ccccc1NC(=O)c1cnc2ccccn2c1=O,11,-1,74*,58*,39,-17,55*,61*,52*,75*,18
CCOc1ccc(/C=C2\CCc3ccccc3C2=O)cc1,x,-3,99*,97*,95*,-3,-3,88*,14,34,12
CSC(=NS(=O)(=O)c1ccc(Cl)cc1)c1ccccc1,6,x,x,x,x,x,x,x,x,x,x
O=S(=O)(/N=C/c1c(O)ccc2ccccc12)c1ccccc1,x,-50,10,15,2,-51,x,x,x,x,x

# Screening results as filed in PubChem.
